{"data": "Results of several laboratories", "matrix": "plasma"}
{"Structure (SMILES)": "O=C(O)CCS(=O)(=O)O", "species": "male Sprague-Dawley rat", "route": "intravenous", "dose": "10 mg/kg", "Tmax [min]": 4.98}
{"Structure (SMILES)": "COc1nc(-c2cc(C)c(N[C@@H](C)c3cc(F)cc(F)c3)nn2)ccc1-n1cnc(C)c1", "species": "male Sprague-Dawley rat", "route": "intravenous", "dose": "1 mg/kg", "notes": "single dose", "Tmax [min]": 4.98}
{"Structure (SMILES)": "CCc1cc(C(=O)NC)c2nccc(N3CCc4c(cc(Cn5ccnc5)cc4-c4cn(C)nc4C(F)(F)F)C3=O)c2c1", "species": "male Sprague-Dawley rat", "route": "oral", "dose": "50 mg/kg", "notes": "single dose", "Tmax [min]": 48}
{"Structure (SMILES)": "N#Cc1[nH]nnc1-c1cc(Cl)cc(/C=C/c2cccc(C(F)(F)F)c2)c1", "species": "male Sprague-Dawley rat", "route": "oral", "dose": "10 mg/kg", "Tmax [min]": 318}
{"Structure (SMILES)": "COc1ccc2c(Cc3ccccc3F)c3n(c(=O)c2c1OC)CCc1cc2c(cc1-3)OCO2", "species": "rat", "route": "oral", "dose": "5 mg/kg", "Tmax [min]": 160}
{"Structure (SMILES)": "N#Cc1ccc(Nc2nc(N)cc(Oc3c(F)cc(-c4ccc(C#N)cc4)cc3F)n2)cc1", "species": "Sprague-Dawley rat", "route": "intravenous", "dose": "1 mg/kg", "Tmax [min]": 4.8}
{"Structure (SMILES)": "CNCc1cc(-c2ccccc2F)n(S(=O)(=O)c2cccnc2)c1", "species": "male Sprague-Dawley rat", "route": "oral", "dose": "10 mg/kg", "Tmax [min]": 60}
{"Structure (SMILES)": "O=C(Nc1cc(F)c(F)c(F)c1)c1ccc(F)c(S(=O)(=O)NCc2cccc(B(O)O)c2)c1", "species": "male Sprague-Dawley rat", "route": "intravenous", "dose": "2 mg/kg", "Tmax [min]": 4.8}
{"Structure (SMILES)": "C=CC(=O)N1CC2CC(n3nc(-c4ccc(C(=O)Nc5ccccn5)cc4)c4c(N)ncnc43)CC2C1 (stereo not shown)", "species": "male Wistar rat", "route": "oral", "dose": "3 mg/kg", "Tmax [min]": 15}
{"Structure (SMILES)": "COc1cc(/C=C/C(=O)CC(=O)/C=C/c2ccc(O)c(OC)c2)ccc1O", "species": "male Sprague-Dawley rat", "route": "oral", "dose": "100 mg/kg", "Tmax [min]": 10}
{"Structure (SMILES)": "Cc1c(-c2ccccc2)cccc1N1C(=O)c2cc(CN[C@H](C(=O)O)C(C)O)c(OCc3cccc(C#N)c3)cc2C1=O (stereo partly shown)", "species": "Sprague-Dawley rat", "route": "intravenous", "dose": "5 mg/kg", "Tmax [min]": 4.8}
{"Structure (SMILES)": "CNCc1cc(-c2ccccc2F)n(S(=O)(=O)c2cccnc2)c1", "species": "Sprague-Dawley rat", "route": "oral", "dose": "10 mg/kg", "Tmax [min]": "~66"}
{"Structure (SMILES)": "Oc1c(Br)cc(Cl)c2cccnc12", "species": "Sprague-Dawley rat", "route": "subcutaneous", "dose": "10 mg/kg", "Tmax [min]": 72}
{"Structure (SMILES)": "CCc1nc(C(N)=O)c(Nc2ccc(N3CCC(N4CCN(C)CC4)CC3)c(OC)c2)nc1NC1CCOCC1", "species": "male Sprague-Dawley rat", "route": "oral", "dose": "10 mg/kg", "Tmax [min]": 660}
{"Structure (SMILES)": "N#Cc1[nH]nnc1-c1cccc(OCc2cc(C(F)(F)F)ccc2C(F)(F)F)c1", "species": "male Sprague-Dawley rat", "route": "oral", "dose": "10 mg/kg", "Tmax [min]": 78}
{"Structure (SMILES)": "CC[C@H](C)[C@H](NC(=O)[C@H](Cc1ccccc1)NC(=O)[C@H](CCC(=O)O)NC(=O)[C@H](CCCNC(=N)N)NC(=O)[C@H](C)NC(=O)[C@H](C)NC(=O)[C@H](CCC(N)=O)NC(=O)[C@H](CCC(=O)O)NC(=O)[C@H](CCC(=O)O)NC(=O)[C@H](CC(C)C)NC(=O)[C@H](Cc1ccc(O)cc1)NC(=O)[C@H](CO)NC(=O)[C@H](CO)NC(=O)[C@@H](NC(=O)[C@H](CC(=O)O)NC(=O)[C@H](CO)NC(=O)[C@@H](NC(=O)[C@H](Cc1ccccc1)NC(=O)[C@@H](NC(=O)CNC(=O)[C@H](CCC(=O)O)NC(=O)[C@H](C)NC(=O)CCc1c[nH]cn1)[C@@H](C)O)[C@@H](C)O)C(C)C)C(=O)N[C@@H](C)C(=O)N[C@@H](Cc1c[nH]c2ccccc12)C(=O)N[C@@H](CC(C)C)C(=O)N[C@H](C(=O)N[C@@H](CCCNC(=N)N)C(=O)NCC(=O)N[C@@H](CCCNC(=N)N)C(=O)N[C@@H](CCCCNC(=O)COCCOCCNC(=O)COCCOCCNC(=O)CC[C@H](NC(=O)CCCCCCCCCCCCCCCCC(=O)O)C(=O)O)C(=O)O)C(C)C", "species": "rat", "route": "subcutaneous", "dose": "20 nmol/kg", "Tmax [min]": 600}
